From ChEMBL document CHEMBL2434825, “2-Heteroarylimino-5-arylidene-4-thiazolidinones as a new class of non-nucleoside inhibitors of HCV NS5B polymerase” (Eur J Med Chem, 2013)
Active and inactive are the calls of the source. The calls are words filed in the database; no cut-off is given here.

Tests used:
Hepatitis C virus [1] = experiment: Antiviral activity against Hepatitis C virus subtype 2a infected in human Huh7.5 cells assessed as inhibition of viral RNA replication at 100 uM after 42 hrs by […] assay relative to control; type: functional, Hepacivirus hominis; settings: genotype 2a; for inhibition at 100 µM: Huh-7, 42 h; for inhibition: Hepacivirus hominis, Huh-7
Procedure, shortened: (§1)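 Replicon reporter cells (Huh7/Rep-Feo1b for 1b; Huh7.5-FGR-JC1-Rluc2A for 2a) kept in DMEM, 10% FCS, 0.5 mg/mL G418, 37 °C, 5% CO2. Seeded 1 × 10^4 cells/well, treated 8 h later with 100 μM compound or DMSO for 42 h. Luciferase signal read as percent of DMSO controls. Viability by MTS assay in parental Huh7.5 cells. Average of two independent experiments in duplicate.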

Hepatitis C virus [2] = experiment: Antiviral activity against Hepatitis C virus subtype 1b infected in human HuH7 cells assessed as inhibition of viral RNA replication at 100 uM after 42 hrs by […] assay relative to control; type: functional, Hepacivirus hominis; settings: genotype 1b; for inhibition at 100 µM: Huh-7, 42 h; for inhibition: Hepacivirus hominis, Huh-7; procedure, shortened: as §1
[3] = Cytotoxicity against BHK cells transfected with HCV NS5B RdRp assessed as cell viability at 100 uM after 42 hrs by luciferase reporter gene assay; type: cell-based, Mesocricetus auratus; settings: hamster, read-out: Activity
Procedure, shortened: (§2)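 BHK cells stably carrying NS5B plus bicistronic (+)FLuc-(−)UTR-RLuc reporter, grown in DMEM, 10% FBS, 1 mg/mL G418, blasticidin. Seeded 1 × 10^4 cells/well, given 100 μM compound 8 h later, lysed 42 h post-treatment, dual luciferase read. Viability taken as firefly luciferase relative to DMSO controls. NS5B activity taken as percent reduction in RLuc/FLuc ratio versus DMSO. Two independent experiments in duplicate.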

Hepacivirus hominis = experiment: Inhibition of HCV NS5BCdelta21 RdRp activity at 100 uM after 1 hr by liquid scintillation counting analysis in presence of [alpha-32P]UTP relative to control
Procedure, shortened: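 Template 0.25 μM polyrA/U12, with 25 μM UTP plus [α-32P]UTP. Inhibitor at 100 μM, 1 h, 30 °C. Stopped with cold 5% TCA/0.5 mM pyrophosphate, product filter-captured and counted by scintillation. Background-subtracted, relative to DMSO (100%). At least two independent experiments in duplicate.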

[4] = Inhibition of HCV NS5B RdRp activity transfected in BHK cells at 100 uM after 42 hrs by dual-glo luciferase reporter gene assay relative to control; type: cell-based; settings: Hepacivirus hominis; procedure, shortened: as §2
[5] = Inhibition of HCV NS5BCdelta21 RdRp activity after 1 hr by liquid scintillation counting analysis in presence of [alpha-32P]UTP; design: species or system Hepacivirus hominis
Procedure, shortened: (§3)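 NS5BCΔ21 (300 ng) was incubated 1 h at 30 °C with 0.25 μM polyrA/U12, 25 μM UTP plus [α-32P]UTP and 1.0 mM MnCl2 in 20 mM Tris-HCl pH 7.0 with NaCl, Na glutamate, DTT, BSA, Tween-20, glycerol and RNase inhibitor. Reactions were stopped with cold 5% TCA/pyrophosphate, captured on GF-B filters and scintillation-counted versus a background-subtracted DMSO control. Screening used 100 μM; IC50 came from 8–12-point curves, duplicate, two experiments.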

[6] = Cytotoxicity against human Huh7.5 cells assessed as cell viability at 100 uM after 42 hrs by MTS assay; type: cell-based, Huh-7; settings: read-out: Activity
[7] = Selectivity ratio for Hepatitis C virus subtype 2a infected in human Huh7.5 cells over Hepatitis C virus subtype 1b infected in human HuH7 cells; type: functional, Huh-7
[8] = Inhibition of HCV NS5B RdRp activity; design: species or system Hepacivirus hominis; procedure, shortened: as §3
[9] = Inhibition of 6xHis-tagged HCV NS5B RdRp activity; design: species or system Hepacivirus hominis; procedure, shortened: as §3

| Structure (SMILES) | inhibition at 100 µM (Hepatitis C virus [1]) [%] | inhibition at 100 µM (Hepatitis C virus [2]) [%] | viability at 42 h, 100 µM [3] [%] | inhibition (Hepacivirus hominis) [%] | inhibition [4] | IC50 [5] [µM] | viability at 42 h, 100 µM [6] [%] | Selectivity ratio [7] | inhibition (Hepatitis C virus [1]) | inhibition (Hepatitis C virus [2]) | IC50 [8] [µM] | IC50 [9] [µM] |
| --- | --- | --- | --- | --- | --- | --- | --- | --- | --- | --- | --- | --- |
| O=C1N/C(=N\c2nnc(-c3ccc(F)cc3)s2)S/C1=C\c1c(Cl)cccc1Cl | 98.9 | 98.8 | 72.2 | 74.1 | 13.6% | 19.8 | 73.2 |  |  |  |  |  |
| Nc1nnc(-c2ccc(F)cc2)s1 | 52.4 | 46.8 |  | 15.4 | 9.4% |  | 18.6 |  |  |  |  |  |
| O=C1N/C(=N\c2nnc(-c3ccc(Cl)cc3)s2)S/C1=C\c1ccccc1F | 98.5 | 96.4 | 12.8 | 56.2 | 65.6% | 56.2 | 13.1 |  |  |  |  |  |
| O=C1N/C(=N\c2nnc(-c3ccc(F)cc3)s2)S/C1=C\c1ccc(Cl)cc1Cl | 54.7 | 29.4 | 0 | 11.5 | inactive |  | 4.2 | 1.6 |  |  |  |  |
| Nc1nnc(-c2ccc(Cl)cc2)s1 | 72.8 | 37.4 | 28.6 | 16.8 | inactive |  | 32.4 | 1.6 |  |  |  |  |
| O=C1N/C(=N\c2nnc(-c3ccc(Cl)cc3)s2)S/C1=C\c1cccc(F)c1 | 95.6 | 92.8 | 58.1 | 65.5 | 63.1% | 48.2 | 60.3 |  |  |  |  |  |
| O=C1N/C(=N\c2nnc(-c3ccc(Cl)cc3)s2)S/C1=C\c1ccc(Cl)cc1Cl |  |  | 0 | 25.7 | inactive |  | 0 |  | inactive | inactive |  |  |
| O=C(NN1C(=O)CSC1c1ccccc1F)c1cc(-c2ccc(F)cc2F)ccc1O (stereo not drawn) |  |  |  |  |  |  |  |  |  |  | 48 |  |
| O=C1CS/C(=N/c2nnc(-c3ccc(Cl)cc3)s2)N1 | 89.8 | 54.1 | 15.2 | 74.4 | 65.7% | 42.5 | 13.3 | 1.6 |  |  |  |  |
| O=C1N/C(=N\c2nnc(-c3ccc(F)cc3)s2)S/C1=C\c1c(F)cccc1Cl | 98.5 | 99.4 | 89.8 | 28.1 |  |  | 74.6 |  |  |  |  |  |
| O=C1N/C(=N\c2nnc(-c3ccc(Cl)cc3)s2)S/C1=C\c1ccccc1Cl |  |  | 0 | 73.6 | inactive | 33.8 | 0 |  | inactive | inactive |  |  |
| O=C1N/C(=N\c2nnc(-c3ccc(Cl)cc3)s2)S/C1=C\c1c(F)cccc1Cl |  |  | 0 | 60.3 | inactive | 45.3 | 0 |  | inactive | inactive |  |  |
| O=C1N/C(=N\c2nnc(-c3ccc(F)cc3)s2)S/C1=C\c1ccc([N+](=O)[O-])cc1 | 50.4 | 51.2 | 14.6 | 24.1 | 7% |  | 13.9 |  |  |  |  |  |
| O=C1N/C(=N\c2nnc(-c3ccc(Cl)cc3)s2)S/C1=C\c1c(Cl)cccc1Cl | 98.1 | 98.5 | 94.9 | 82 |  | 5.6 | 76 |  |  |  |  |  |
| O=C1N/C(=N\c2nnc(-c3ccc(F)cc3)s2)S/C1=C\c1ccccc1F | 96.1 | 97.4 | 55.7 | 62.4 | 11% | 51.1 | 59.9 |  |  |  |  |  |
| COc1cccc(OC)c1/C=C1\S/C(=N/c2nnc(-c3ccc(Cl)cc3)s2)NC1=O | 98.9 | 97.7 | 87.4 | 24.1 |  |  | 80.4 |  |  |  |  |  |
| O=C1N/C(=N\c2nnc(-c3ccc(Cl)cc3)s2)S/C1=C\c1ccc(F)cc1 | 94.9 | 82.2 | 73.1 | 25 | inactive |  | 64.2 |  |  |  |  |  |
| O=C1/C(=C/c2ccc(Br)cc2)SC(=S)N1NS(=O)(=O)c1ccccc1 |  |  |  |  |  |  |  |  |  |  |  | 0.44 |
| COc1cccc(OC)c1/C=C1\S/C(=N/c2nnc(-c3ccc(F)cc3)s2)NC1=O | 93.2 | 87.7 | 73.7 | 19.7 | inactive |  | 63 |  |  |  |  |  |
| O=C1N/C(=N\c2nnc(-c3ccc(Cl)cc3)s2)S/C1=C\c1ccc([N+](=O)[O-])cc1 |  |  |  | 33 |  |  |  |  |  |  |  |  |
| O=C(CCl)Nc1nnc(-c2ccc(Cl)cc2)s1 |  |  | 98.9 | 20 |  |  | 81.9 |  |  |  |  |  |
| O=C(CCl)Nc1nnc(-c2ccc(F)cc2)s1 |  |  | 98.3 | 16 |  |  | 84.8 |  |  |  |  |  |
| O=C1N/C(=N\c2nnc(-c3ccc(F)cc3)s2)S/C1=C\c1cccc(F)c1 | 98 | 95.5 | 55.1 | 72 | 85.9% | 34.6 | 59.7 |  |  |  |  |  |
| O=C1N/C(=N\c2nnc(-c3ccc(F)cc3)s2)S/C1=C\c1ccccc1Cl | 95.3 | 98 | 11.4 | 53.9 | 61% | 64.9 | 15.6 |  |  |  |  |  |
| O=C1CS/C(=N/c2nnc(-c3ccc(F)cc3)s2)N1 | 72.8 | 70 |  | 76.1 | 57.9% | 38.6 | 14 |  |  |  |  |  |
